Hits are enriched below; roughly 2.6% of the tested compounds scored in any of these assays.
SR-BI uptake up – enhances SR-BI lipid uptake from DiI-HDL. hit rate 0.096% among 320,000. activation, % at 12.5 µM. CHO ldlA[mSR-BI] cells, DiI-HDL uptake fluorescence, 3 h; 100 = double the neutral-control signal;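 active = mean replicate activation of at least 60% and every replicate at or above 60%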;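 note: 0% = median plate neutral-control signal and 100% = twice that signal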
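Test system: SR-BI-overexpressing, LDLR-lacking CHO cells. Measured by: DiI fluorescence, bottom read. Medium: Ham's F12 with 0.5% BSA, HEPES 25 mM, pH 7.4. Timing: 3 h uptake period with compound, 37 °C.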
Xi reactivation – activators of X-chromosome reactivation in mouse fibroblasts | XiGFP mouse fibroblasts, % GFP-positive cells imaging, 3 d; cells co-treated with 5-aza-dC sensitizer; scaled so ellipticine positive control = 100% | activation, % at 7.58 µM | hit rate 0.055% among 360,000 | AID 743238;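 active = mean normalized replicate activation at least 10% and every replicate at or above 10%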;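 note: 0% = median of on-plate neutral control wells and 100% = ellipticine 6 µM median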
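material = 68-5-11 XiGFP fibroblast line | medium = DMEM plus 5-aza-dC sensitizer | schedule = 3 days compound exposure | benchmarks = positive control ellipticine, 6 µM final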
dFosB activator – activators of mouse delta FosB homodimer. purified delta FosB, TAMRA-CDK5 oligo fluorescence polarization; percent of positive-control signal above neutral wells. activation, % at 25 µM. hit rate 0.99% among 340,000;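 active = mean activation above about 17%, with every replicate also reaching it, limit read from the data, passing the limit was not always enough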
PvdQ inh – blocks Pseudomonas aeruginosa PvdQ acylase activity. purified PvdQ acylase, fluorescence plate reader. inhibition, % at 10 µM. hit rate 0.063% among 340,000; in the data active = inhibition above about 30%, passing the limit was not always enough;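 note: 0% = vehicle neutral wells and 100% = reference inhibitor wells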
SR-BI HDL uptake – inhibitors of mouse SR-BI mediated HDL lipid uptake. Q61009. ldlA[mSR-BI] CHO cells, DiI-HDL uptake fluorescence, 3 h. inhibition, % at 12.5 µM. hit rate 0.96% among 320,000;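 active = mean replicate inhibition of at least 70% and a set share of replicates each scoring 70 or more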;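 note: 0% = median of neutral control wells and 100% = median of positive control wells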
Target sequence (Q61009 whole entry, looked up): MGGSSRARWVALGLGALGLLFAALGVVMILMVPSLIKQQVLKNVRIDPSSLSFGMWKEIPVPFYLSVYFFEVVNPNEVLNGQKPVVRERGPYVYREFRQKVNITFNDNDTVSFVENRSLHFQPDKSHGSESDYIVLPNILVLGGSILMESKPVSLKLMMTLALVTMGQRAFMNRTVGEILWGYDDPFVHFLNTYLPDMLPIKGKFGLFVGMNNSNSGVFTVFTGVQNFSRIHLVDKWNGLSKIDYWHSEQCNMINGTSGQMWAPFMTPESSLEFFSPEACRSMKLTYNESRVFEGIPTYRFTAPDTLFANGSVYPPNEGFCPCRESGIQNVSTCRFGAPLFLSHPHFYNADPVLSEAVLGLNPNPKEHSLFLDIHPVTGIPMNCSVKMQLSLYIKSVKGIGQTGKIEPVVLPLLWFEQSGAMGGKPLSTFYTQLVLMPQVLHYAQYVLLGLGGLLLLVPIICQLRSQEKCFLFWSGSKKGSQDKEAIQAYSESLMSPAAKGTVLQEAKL
rRNA inh HTS – inhibits bacterial ribosomal RNA function over humanized ribosomes. E. coli WT GFP vs humanized-ribosome RFP mutants, fluorescence, 24 h; active compounds read low; DMSO median 0, no signal -100. GFP signal change (wild-type ribosome), % (test concentration not listed). hit rate 1.6% among 350,000;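 active = significant combined selectivity score with lowered wild-type GFP, culture density cut under 30%, mutant RFP and density less affected; inactive = any of these conditions unmet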
Active calls of the source: *; x = no result shown.

SMILES | SR-BI uptake up | Xi reactivation | dFosB activator | PvdQ inh | SR-BI HDL uptake | rRNA inh HTS
CCOc1ccc(N(CC(=O)NC2CCCCC2C)S(=O)(=O)c2c(C)noc2C)cc1 (stereo unspecified) | 8 | 0 | -15 | -13 | -8 | -2
C/C(=N\Nc1cc(C)nc(-c2ccccc2)n1)c1cccc([N+](=O)[O-])c1 | -77 | 0 | -6 | 8 | 77* | 7
CC(=O)N1CCN(C(=O)c2cccc(S(=O)(=O)N3CCN(c4ccccc4)CC3)c2)CC1 | -1 | 0 | -2 | -3 | 1 | 1
N#Cc1cccc(-c2ccc(C3[C@@H]4CN(C(=O)c5ccncc5)C[C@H]3N4)cc2)c1 (stereo partly specified) | x | 0 | x | x | x | 3
COCCOC(=O)c1c(C)oc2ccc(NS(=O)(=O)c3cccs3)cc12 | 2 | 0 | -7 | -13 | -2 | -24
Cc1nc([N+](=O)[O-])c(Br)n1CC(=O)c1cccc([N+](=O)[O-])c1 | 15 | 0 | 8 | -4 | -15 | -39*
Cn1cc(C(=O)N/N=C/C2=C(N3CCOCC3)C(=C\c3ccccc3)/CC2)ccc1=O | -47 | 0 | -1 | 5 | 47 | x
O=c1cc(-c2ccccc2Cl)oc2cccc(O)c12 | -20 | 1 | -10 | -8 | 20 | 12
Cc1cccc(NCc2cc(Cl)ccc2O)n1 | -14 | x | 3 | -1 | 14 | -52*
CCN1CCc2c(sc(NC(=O)c3ccc4ccccc4c3)c2C(N)=O)C1 | -12 | 38* | -31 | -4 | 12 | 6
O=S(=O)(c1cnc(Cl)c(Cl)c1)N1CCc2ccccc21 | 17 | 0 | 0 | 5 | -17 | -33*
CC(=O)Nc1cc2cc(NS(=O)(=O)c3ccc(C)cc3)ccc2oc1=O | 2 | 0 | 155* | -10 | -2 | x
O=C(Nc1ccccc1Cl)N1C[C@@H]2[C@H](c3ccccc31)[C@@H](CO)N2Cc1ccncc1 | x | 0 | x | x | x | -11
COc1ccccc1NS(=O)(=O)c1ccc(N/N=C/c2c(C)nn(-c3ccccc3)c2N2CCCC2)c([N+](=O)[O-])c1 | -90 | 0 | 10 | 20 | 90* | x
Cc1ccc(OC(C)C(=O)N2CCc3ccccc32)cc1 (stereo unspecified) | x | x | -2 | 6 | x | x
O=C1Nc2ccc(Br)cc2/C1=N\N=C\C1=C(N2CCOCC2)C(=C/c2ccccc2)/CC1 | -100 | 0 | -2 | -12 | 100* | 3
CCn1c2ccccc2c2cnc(N=CN(C)C)c(C#N)c21 | -39 | x | -3 | -4 | 39 | x
CCCNC(=O)c1onc(CSc2ccccn2)c1C(=O)NCCC | 8 | 0 | -5 | -18 | -8 | x
O=[N+]([O-])c1ccc(N2CCN(c3ccccc3)CC2)nc1 | -19 | 0 | -2 | 1 | 19 | 6
COc1cc2c(cc1NC(=S)Nc1cccc(C(F)(F)F)c1)oc1ccccc12 | -75 | x | -7 | -10 | 75* | x
CCOc1cc(CNc2ccccc2)cc(Br)c1OCc1ccc(F)cc1 | -74 | x | -8 | 3 | 74* | x
CCOc1ccccc1CN1CCNC(=O)C1CC(=O)N(C)CCc1cnn(C)c1 (stereo unspecified) | 20 | 0 | -2 | -7 | -20 | 8
O=C(NCc1cccs1)c1ccc([N+](=O)[O-])cc1 | 21 | 0 | 0 | 1 | -21 | 2
Cc1cccc(CN2CCN(C3CN(Cc4cn(Cc5ccc(F)cc5)nn4)S(=O)(=O)C3)CC2)c1 (stereo unspecified) | x | 0 | x | x | x | -5
Cc1ccccc1N(C(=O)c1snc(C(N)=O)c1N)C(C)C(=O)NC1CCCCC1 (stereo unspecified) | -83 | 0 | -6 | -12 | 83* | 14
Cc1ccccc1Nc1nc(N)nc(COC(=O)c2cccc(S(=O)(=O)N(C)C)c2)n1 | 8 | 0 | -7 | -12 | -8 | -17*
COc1ccc(-n2nc(C(=O)NCC(=O)NCc3ccc(F)cc3)c3ccccc3c2=O)cc1OC | -8 | 0 | 126* | -4 | 8 | 4
COc1ccccc1C/C(N)=N/OC(=O)c1cccs1 | 1 | 0 | 5 | -13 | -1 | -25*

Screening data from PubChem BioAssay.
